Bioassay records (PubChem BioAssay)
HTR2A ag: activates the mouse 5-HT2A serotonin receptor; P35363; CHO-K1 mHTR2A beta-arrestin complementation, luminescence; percent of 30 µM serotonin response; activation, % at 7.6 µM; 360,000 compounds, 0.66% hits; AID 624169;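 active = activation above a run cutoff, the mean activation of all tested compounds plus 3 SD, cut at about 14% in these data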;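 also: 0% = plate median of compound wells and 100% = 30 µM serotonin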
B2AR ag: activates human beta-2 adrenergic receptor causing internalization. 340,000 compounds, 0.43% hits. P07550. Am2.2-beta2AR cells, FAP receptor internalization, flow cytometry. response, % (concentration not given with the values);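 active = response above a set limit, near 3 SD of response in nonfluorescent compounds, cut at about 42% in these data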
TAAR1 ag: agonists of human TAAR1; Q96RJ0; CHO RD-HGA16 TAAR1, Fluo-8 calcium fluorescence; vehicle wells 0%, saturating PEA agonist 100%; activation, % at 3 µM; 360,000 compounds, 0.99% hits;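 active = activation above the mean activation of all test compounds in the run plus 3 SD, cut at about 38% in these data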
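test system = CHO RD-HGA16 cells carrying human TAAR1 plus Gα16 | schedule = 17-24 h seeding, 75 min 37 °C dye, 30 min RT | compound dosing = 3 µM single concentration | control set = DMSO and PEA EC100 | replicates = n 1 | signal = Fluo-8 fluorescence, 5 s baseline then 140 s kinetic read | measure = percent activation vs PEA EC100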
MC4R antagonist: antagonists of human melanocortin 4 receptor (MC4R) | MC4R-expressing cells, MTII-stimulated cAMP, LANCE TR-FRET | P32245 | inhibition, % at 6.5 µM | AID 540295 | 360,000 compounds, 0.48% hits;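 active = inhibition above its plate's cutoff, the mean of tested wells on that plate plus 3 SD, cut at about 29% in these data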;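 also: 0% = Melanotan II alone and 100% = Melanotan II plus saturating MCL0020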
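Material – human MC4R-expressing U2OS cells · Repeats – no replicates · Detection – TR-FRET with Eu-cAMP and labeled anti-cAMP, 671 nm · Times – compound 30 min, challenge 1 h, detection 1 h · Compound – single nominal compound dose of 6.5 µM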
TAAR1 antagonist: antagonists of human TAAR1 | 360,000 compounds, 1.5% hits | AID 624466 | CHO RD-HGA16 TAAR1, Fluo-8 calcium fluorescence, antagonist | inhibition, % at 3 µM;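 active = inhibition above a per-plate cutoff, the mean inhibition of test compounds on that plate plus 3 SD, cut at about 49% in these data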;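 also: 0% = DMSO plus EC80 beta-PEA response and 100% = DMSO alone without agonist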
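Assay system: RD-HGA16 CHO cells with stable hTAAR1 and Gα16 / Reagent: EC80 β-phenethylamine stimulus / Doses: 3 µM, single point / Timing: dye loading 75 min at 37 °C, then 30 min room temperature / Measured by: Fluo-8 intracellular calcium dye fluorescence, real-time kinetic reads / Controls: vehicle wells and EC80 agonist wells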
MC4R ag barr: activates human MC4R beta-arrestin recruitment | P32245 | U2OS MC4R beta-arrestin complementation, luminescence; percent of melanotan II response, DMSO zero | activation, % at 8.9 µM | 360,000 compounds, 0.98% hits | AID 540308;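 active = activation above a per-plate cutoff, the mean activation of sample wells on that plate plus 3 SD, cut at about 8% in these data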
MOR ag counter: OPRM1 agonism in mouse HTR2A counterscreen; shares compounds with HTR2A ag; U2OS OPRM1 beta-arrestin PathHunter, luminescence; DMSO 0%, DAMGO 9.3 µM 100%; activation, % at 9.3 µM; 2,300 compounds, 5.3% hits; AID 624380;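 active = mean activation above the mean of DMSO-only wells plus 3 SD, cut at about 0.5% in these data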
Target sequence (P35372 whole entry, looked up): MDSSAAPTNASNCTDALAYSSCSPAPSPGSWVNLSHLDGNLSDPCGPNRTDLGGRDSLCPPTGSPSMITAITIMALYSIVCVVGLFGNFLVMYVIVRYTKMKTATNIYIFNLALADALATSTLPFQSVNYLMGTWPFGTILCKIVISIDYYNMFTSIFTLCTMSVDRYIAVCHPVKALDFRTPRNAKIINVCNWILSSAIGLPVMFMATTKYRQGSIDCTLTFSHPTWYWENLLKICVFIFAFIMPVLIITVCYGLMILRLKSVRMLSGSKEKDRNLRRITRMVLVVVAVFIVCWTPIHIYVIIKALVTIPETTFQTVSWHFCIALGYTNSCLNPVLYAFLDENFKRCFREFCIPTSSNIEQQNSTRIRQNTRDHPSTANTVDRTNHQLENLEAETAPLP
HTR2A ag conf: mouse HTR2A agonism confirmed; shares compounds with HTR2A ag; CHO-K1 PathHunter beta-arrestin recruitment, luminescence; DMSO 0%, 30 µM serotonin 100%; activation, % at 7.6 µM; 2,300 compounds, 19% hits; AID 624381;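 active = mean activation across triplicates above the hit threshold derived in the original primary screen, cut at about 15% in these data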
An asterisk follows results filed as active. Shown are actives, neighbours in structure and some others; about 4.3% of the full set was active somewhere.

`OCC1OC(n2ccc3c(NO)ncnc32)C(O)C1O` (configuration not stated) gave HTR2A ag 18*, B2AR ag 4, TAAR1 ag 2, MC4R antagonist 8, TAAR1 antagonist -7, MC4R ag barr 0, MOR ag counter 0 and HTR2A ag conf 13.
Screening CCC(O)C1CCN(C(=O)c2ccc(OC3CCN(Cc4ccccn4)CC3)cc2)CC1 (configuration not stated) returned HTR2A ag 3, B2AR ag 5, TAAR1 ag 0, MC4R antagonist 4, TAAR1 antagonist -23 and MC4R ag barr 2.
`COc1ccc(/C=N/NC(=O)c2cc(C34CC5CC(CC(C5)C3)C4)[nH]n2)cc1OC` gave HTR2A ag -3, B2AR ag 8, TAAR1 ag 6, MC4R antagonist 8, TAAR1 antagonist 15 and MC4R ag barr -2.
CCOc1nc(-c2ccc(Cl)cc2)nc2ccccc12 was read as HTR2A ag 27*, B2AR ag 22, TAAR1 ag 0, MC4R antagonist -2, TAAR1 antagonist 16, MC4R ag barr -1, MOR ag counter 0 and HTR2A ag conf 1.
Screening Cc1ccc(NC(=O)CSc2nc3ccccc3c(=O)n2CCCN2CCCCC2)cc1C returned HTR2A ag 16*, B2AR ag 19, TAAR1 ag 12, MC4R antagonist 5, TAAR1 antagonist -18, MC4R ag barr -1, MOR ag counter 0 and HTR2A ag conf 12.
Cc1ccc(OCC(=O)OCC(=O)NC2CCCC2)cc1C was read as HTR2A ag 15*, B2AR ag 0, TAAR1 ag 1, MC4R antagonist 5, TAAR1 antagonist -2, MC4R ag barr -1, MOR ag counter 0 and HTR2A ag conf 3.
CCC1=C(OC(=O)N(CC)CC)N2C(=O)OC(=NCC3CC3)[C@]2(C)[C@H]2C1=CC[C@H]1C(=O)N(CC)C(=O)[C@H]12 was read as HTR2A ag 16*, B2AR ag -8, TAAR1 ag 3, MC4R antagonist 2, TAAR1 antagonist -5, MC4R ag barr -1, MOR ag counter 0 and HTR2A ag conf 0.
Screening Cc1ccc2c(c1)c1c(n2CC(O)CNC(CO)(CO)CO)CCCC1 (configuration not stated) returned HTR2A ag -6, B2AR ag 2, TAAR1 ag 1, MC4R antagonist 8, TAAR1 antagonist -15 and MC4R ag barr -1.
Screening CCc1ccc(S(=O)(=O)Nc2ccncc2)cc1 returned HTR2A ag 15*, B2AR ag -6, TAAR1 ag 2, MC4R antagonist 2, TAAR1 antagonist -4, MC4R ag barr 0, MOR ag counter -1 and HTR2A ag conf -3.
C[C@H](CO)N1C[C@H](C)[C@H](CN(C)Cc2ccc(-c3ccccc3)cc2)Oc2ccc(NS(=O)(=O)c3ccccc3)cc2CC1=O was read as HTR2A ag 16*, B2AR ag 2, MC4R antagonist 13, MC4R ag barr 1, MOR ag counter 0 and HTR2A ag conf 28*.
Screening C=CCOC(=O)COc1ccc2c3c(c(=O)oc2c1)CCCC3 returned HTR2A ag 16*, TAAR1 ag 1, MC4R antagonist -1, TAAR1 antagonist -10, MC4R ag barr 3, MOR ag counter -1 and HTR2A ag conf -3.
For CC1=C(C#N)C(C)(C)C(C#N)=C(C)N1 the results were HTR2A ag -2, TAAR1 ag 1, MC4R antagonist -2, TAAR1 antagonist -2 and MC4R ag barr -2.
For CCOC(=O)C1CCCN(C(=O)c2cc(-c3ccc(C)cc3)nc3ccccc23)C1 (configuration not stated) the results were HTR2A ag 2, B2AR ag 1, TAAR1 ag 11, MC4R antagonist 4, TAAR1 antagonist 43 and MC4R ag barr 1.
Screening C=CCNc1nc(-c2cccc(OC)c2O)nc2ccccc12 returned HTR2A ag 42*, B2AR ag 1, TAAR1 ag 17, MC4R antagonist -10, TAAR1 antagonist 26, MC4R ag barr 9.4*, MOR ag counter 0 and HTR2A ag conf 24*.
For CC(C)(C)c1ccc(O)c(N=Cc2cc(Br)ccc2O)c1 the results were HTR2A ag 49*, B2AR ag 8, TAAR1 ag 4, MC4R antagonist 0, TAAR1 antagonist -1, MC4R ag barr -1, MOR ag counter 0 and HTR2A ag conf 2.
`Nc1ncnc(N)c1NC(=O)c1ccccc1` gave TAAR1 ag 2 and TAAR1 antagonist -28.
For CSc1cccc(NC(=S)N(CCCN2CCCC2)Cc2cccs2)c1 the results were HTR2A ag 43*, B2AR ag 5, TAAR1 ag 8, MC4R antagonist 10, TAAR1 antagonist -18, MC4R ag barr 0, MOR ag counter -1 and HTR2A ag conf 15*.
CC(/C=N/n1c(-c2ccc(C)cc2)n[nH]c1=S)=C\c1ccco1 was read as HTR2A ag 1, B2AR ag -6, TAAR1 ag 0, MC4R antagonist 3, TAAR1 antagonist -11 and MC4R ag barr 0.
Screening O=C(O)c1ccc(-c2nc3ccccc3s2)o1 returned HTR2A ag -3, B2AR ag 0, TAAR1 ag 1, MC4R antagonist 7, TAAR1 antagonist -25 and MC4R ag barr -2.
`CC1CC(C)CN(C(=O)c2ccc3nc[nH]c3c2)C1` (configuration not stated) gave HTR2A ag 16*, B2AR ag -4, TAAR1 ag 2, MC4R antagonist 0, TAAR1 antagonist -8, MC4R ag barr -1, MOR ag counter -1 and HTR2A ag conf -3.
